Measured values published in ChEMBL document CHEMBL3351563, “Discovery of 2-[2-(5-nitrofuran-2-yl)vinyl]quinoline derivatives as a novel type of antimetastatic agents” (Bioorg Med Chem, 2015).
Active and inactive are the calls of the source. No cut-off for these calls is given here.

How the values were obtained:
[1] = test system: MRC5; experiment: Antiproliferative activity against human MRC5 cells by XTT assay; type: cell-based
Summary of the method: (§1)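 Cells (5 × 10³/well) exposed to compound for 72 h in medium with 10% FBS, medium changed and cells incubated another day. Percent of control growth from mean absorbance (n = 3).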

[2] = test system: A549; experiment: Antiproliferative activity against human A549 cells by XTT assay; type: functional, cell-based; summary of the method: as §1
[3] = Antiproliferative activity against human H1299 cells by XTT assay; type: functional, cell-based; conditions: NCI-H1299; summary of the method: as §1
[4] = test system: MCF7; experiment: Antiproliferative activity against human MCF7 cells by XTT assay; type: functional, cell-based; summary of the method: as §1
[5] = test system: MDA-MB-231; experiment: Antiproliferative activity against human MDA-MB-231 cells by XTT assay; type: functional, cell-based; summary of the method: as §1
[6] = molecular target: 72 kDa type IV collagenase (Homo sapiens) (UniProt P08253); experiment: Residual MMP2 activity in human H1299 cells at 1 uM after 24 hrs by gelatin zymography
[7] = molecular target: Matrix metalloproteinase-9 (Homo sapiens) (UniProt P14780); experiment: Inhibition of MMP9 activity in human H1299 cells at 1 uM after 24 hrs by gelatin zymography; values are per cent of control
[8] = molecular target: 72 kDa type IV collagenase (Homo sapiens) (UniProt P08253); experiment: Residual MMP2 activity in human H1299 cells at 5 uM after 24 hrs by gelatin zymography
[9] = molecular target: Matrix metalloproteinase-9 (Homo sapiens) (UniProt P14780); experiment: Inhibition of MMP9 activity in human H1299 cells at 2 uM after 24 hrs by gelatin zymography; values are per cent of control
[10] = molecular target: 72 kDa type IV collagenase (Homo sapiens) (UniProt P08253); experiment: Inhibition of MMP2 activity in human H1299 cells after 24 hrs by gelatin zymography; type: cell-based
Summary of the method: (§2)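 3 × 10⁵ H1299 cells cultured 24 h with compound. Conditioned medium run on 10% SDS-PAGE with 1% gelatin, gel incubated overnight at 37 °C in 40 mM Tris-HCl pH 8.0, 10 mM CaCl₂, 0.02% NaN₃, then Coomassie-stained and destained. Bands quantified versus vehicle; n = 3.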

[11] = molecular target: Matrix metalloproteinase-9 (Homo sapiens) (UniProt P14780); experiment: Inhibition of MMP9 activity in human H1299 cells after 24 hrs by gelatin zymography; type: cell-based; summary of the method: as §2
[12] = molecular target: 72 kDa type IV collagenase (Homo sapiens) (UniProt P08253); experiment: Residual MMP2 activity in human H1299 cells at 2 uM after 24 hrs by gelatin zymography
[13] = molecular target: MAP kinase p38 (Homo sapiens) (UniProt O15264+Q15759+Q16539+P53778); experiment: Increase in p38 phosphorylation in human H1299 cells at 1 to 5 uM after 24 hrs by Western blotting method; type: cell-based
Summary of the method: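 H1299 cells given vehicle or 0.2, 0.5, 1, 2 and 5 µM compound. Lysate proteins probed with primary and secondary antibodies after 5% milk blocking, ECL chemiluminescence detection. β-actin as internal control; each blot representative of three independent experiments.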

Chain of 72 kDa type IV collagenase (Homo sapiens) (P08253 110-660 limits assumed): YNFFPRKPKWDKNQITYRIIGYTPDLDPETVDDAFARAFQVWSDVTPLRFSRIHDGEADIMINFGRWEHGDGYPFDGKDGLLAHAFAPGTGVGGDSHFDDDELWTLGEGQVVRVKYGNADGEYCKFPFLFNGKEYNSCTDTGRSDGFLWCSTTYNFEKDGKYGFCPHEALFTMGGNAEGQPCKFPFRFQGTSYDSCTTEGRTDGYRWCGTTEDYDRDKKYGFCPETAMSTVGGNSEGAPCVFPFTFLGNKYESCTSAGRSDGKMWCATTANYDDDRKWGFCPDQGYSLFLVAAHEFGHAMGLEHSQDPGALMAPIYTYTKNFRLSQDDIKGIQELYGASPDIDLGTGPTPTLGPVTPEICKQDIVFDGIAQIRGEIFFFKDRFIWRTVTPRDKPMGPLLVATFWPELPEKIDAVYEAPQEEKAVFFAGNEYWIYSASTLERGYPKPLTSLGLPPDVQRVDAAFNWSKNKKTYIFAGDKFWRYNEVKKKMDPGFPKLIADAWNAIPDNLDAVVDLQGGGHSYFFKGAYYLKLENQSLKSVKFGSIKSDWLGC
Chain of Matrix metalloproteinase-9 (Homo sapiens) (P14780 whole entry): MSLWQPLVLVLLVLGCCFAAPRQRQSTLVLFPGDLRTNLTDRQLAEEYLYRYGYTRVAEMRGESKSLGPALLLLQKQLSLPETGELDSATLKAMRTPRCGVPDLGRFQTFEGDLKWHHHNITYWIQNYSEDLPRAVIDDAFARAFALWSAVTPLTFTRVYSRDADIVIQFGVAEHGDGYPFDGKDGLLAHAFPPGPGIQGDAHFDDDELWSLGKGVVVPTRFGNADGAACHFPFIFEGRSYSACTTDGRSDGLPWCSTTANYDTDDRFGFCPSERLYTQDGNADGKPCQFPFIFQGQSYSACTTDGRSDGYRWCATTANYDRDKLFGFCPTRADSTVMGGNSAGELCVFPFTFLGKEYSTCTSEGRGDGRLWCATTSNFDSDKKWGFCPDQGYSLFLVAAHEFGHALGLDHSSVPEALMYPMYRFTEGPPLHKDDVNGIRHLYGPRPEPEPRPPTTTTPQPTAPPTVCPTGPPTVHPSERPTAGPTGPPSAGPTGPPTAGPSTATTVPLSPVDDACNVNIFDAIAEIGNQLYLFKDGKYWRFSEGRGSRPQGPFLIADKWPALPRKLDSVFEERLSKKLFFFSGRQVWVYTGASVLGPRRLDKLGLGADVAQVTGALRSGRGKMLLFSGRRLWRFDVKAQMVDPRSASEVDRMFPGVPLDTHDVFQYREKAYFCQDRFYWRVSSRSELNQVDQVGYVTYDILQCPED

Question: What does the source list for COc1ccc2c(c1)C(=O)c1c-2c(/C=C/c2ccc([N+](=O)[O-])o2)nc2ccc(OC)cc12?
Answer: IC50 [1]: 6070 nM; IC50 [2]: 1320 nM; IC50 [3]: 890 nM; IC50 [4]: 870 nM; IC50 [5]: 930 nM

Question: Which results are given for COc1ccc2c(c1)C(=O)c1c-2c(C)nc2ccc(F)cc12?
Answer: IC50 [1]: 43200 nM; IC50 [2]: 71100 nM; IC50 [3]: 31600 nM; IC50 [4]: 39600 nM; IC50 [5]: 52100 nM

Question: For COc1ccc2c(c1)C(=O)c1c-2c(/C=C/c2ccc([N+](=O)[O-])o2)nc2ccc(F)cc12, which IC50 [1] is on record?
Answer: 800 nM

Question: What about the IC50 [2] of the same molecule?
Answer: 740 nM

Question: And the IC50 [3]?
Answer: 460 nM

Question: And the IC50 [4]?
Answer: 580 nM

Question: What about the IC50 [5] of the same molecule?
Answer: 93 nM

Question: For COc1ccc2c(c1)C(=O)c1c-2c(/C=C/c2ccc([N+](=O)[O-])o2)nc2ccccc12, which IC50 [1] is on record?
Answer: 93 nM

Question: And the IC50 [2]?
Answer: 70 nM

Question: And the IC50 [3]?
Answer: 80 nM

Question: What about the IC50 [4] of the same molecule?
Answer: 620 nM

Question: What about the IC50 [5] of the same molecule?
Answer: 95 nM

Question: Which IC50 [1] does the source give for COc1cccc2c1C(=O)c1c(O)c3c(c(O)c1C2=O)C[C@@](O)(C(C)=O)C[C@@H]3O[C@H]1C[C@H](N)[C@H](O)[C@H](C)O1 [DAUNORUBICIN] here?
Answer: 78 nM

Question: What about the IC50 [2] of the same molecule?
Answer: 80 nM

Question: What about the IC50 [3] of the same molecule?
Answer: 96 nM

Question: And the IC50 [4]?
Answer: 650 nM

Question: And the IC50 [5]?
Answer: 91 nM

Question: Which residual activity [6] does the source give for COc1ccc(-c2cc3cc(OC)ccc3nc2/C=C/c2ccc([N+](=O)[O-])o2)cc1 here?
Answer: 75.5%

Question: What about the residual activity [7] of the same molecule?
Answer: 63.9%

Question: And the residual activity [8]?
Answer: 56.3%

Question: What about the residual activity [9] of the same molecule?
Answer: 31.5%

Question: What about the inhibition [10] of the same molecule?
Answer: Dose-dependent effect

Question: And the inhibition [11]?
Answer: Dose-dependent effect

Question: And the residual activity [12]?
Answer: 63.7%

Question: What about the Activity [13] of the same molecule?
Answer: Active

Question: What does the source list for COc1ccc2c(c1)C(=O)c1c-2c(C)nc2ccc(OC)cc12?
Answer: IC50 [1]: 78400 nM; IC50 [2]: 75900 nM; IC50 [3]: 33700 nM; IC50 [4]: 42000 nM; IC50 [5]: 62300 nM

Question: What does the source list for COc1ccc2c(c1)C(=O)c1c-2c(C)nc2ccccc12?
Answer: IC50 [1]: 65400 nM; IC50 [2]: 61600 nM; IC50 [3]: 21400 nM; IC50 [4]: 32600 nM; IC50 [5]: 42000 nM
